Laboratory results published in ChEMBL document CHEMBL3286143, “Minimizing the Contribution of Enterohepatic Recirculation to Clearance in Rat for the NCINI Class of Inhibitors of HIV” (ACS Med Chem Lett, 2014).

Test system: Human immunodeficiency virus 1
Assay: Antiviral activity against HIV1 NL4.3 harboring integrase T124/T125 mutant
Assay type: functional, organism-based
Settings: Human immunodeficiency virus 1, NL4.3
Method in brief: (§1)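 Cell-based antiviral assay giving EC50 (nM) against wild-type NL4.3 (IN T124/T125) or recombinant NL4.3 engineered to carry the naturally polymorphic integrase residues at positions 124 and 125.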

Question: Which EC50 does the source give for `Cc1nc2ccccc2c(-c2ccc3c(c2)CCCO3)c1[C@H](OC(C)(C)C)C(=O)O` here?
Answer: The EC50 was 51 nM.

Question: With `Cc1nc(-c2ccccc2)c(C)c(-c2ccc3c(c2)CCCO3)c1[C@H](OC(C)(C)C)C(=O)O` as the molecule, how does the EC50 read?
Answer: The EC50 was 68 nM.

Question: With `Cc1ccc(-c2nc(C)c([C@H](OC(C)(C)C)C(=O)O)c(-c3ccc4c(c3Cl)NCCO4)c2C)cc1C` (single isomer, unassigned; atropisomer) as the molecule, how does the EC50 read?
Answer: The EC50 was 3.3 nM.

Question: With `Cc1noc(C)c1-c1ccc(-c2nc(C)c([C@H](OC(C)(C)C)C(=O)O)c(-c3ccc4c(c3)CCCO4)c2C)c(F)c1` as the molecule, how does the EC50 read?
Answer: Its EC50 is 7.3 nM.

Question: With `Cc1ccc(-c2nc(C)c([C@H](OC(C)(C)C)C(=O)O)c(-c3ccc4c(c3)CCCO4)c2C)cc1C` as the molecule, how does the EC50 read?
Answer: Its EC50 is 11 nM.

Question: For `Cc1cccc(-c2nc(C)c([C@H](OC(C)(C)C)C(=O)O)c(-c3ccc4c(c3)CCCO4)c2C)c1`, which EC50 is on record?
Answer: The EC50 was 23 nM.

Question: Which EC50 does the source give for `Cc1nc2c(c(-c3ccc4c(c3)CCCO4)c1[C@H](OC(C)(C)C)C(=O)O)Cc1ccccc1-2` here?
Answer: The EC50 was 72 nM.

Question: For `Cc1nc(-c2cccc(-c3ccnn3C)c2)c(C)c(-c2ccc3c(c2)CCCO3)c1[C@H](OC(C)(C)C)C(=O)O`, which EC50 is on record?
Answer: The EC50 was 10 nM.

Question: Which EC50 does the source give for `Cc1nc(-c2ccc(-c3ccncc3)cc2)c(C)c(-c2ccc3c(c2)CCCO3)c1[C@H](OC(C)(C)C)C(=O)O` here?
Answer: Its EC50 is 23 nM.

Question: Which EC50 does the source give for `Cc1ccc(-c2nc(C)c([C@H](OC(C)(C)C)C(=O)O)c(-c3ccc4c(c3C)CCCO4)c2C)cc1C` (single isomer, unassigned; atropisomer) here?
Answer: The EC50 was 2.7 nM.

Test system: Human immunodeficiency virus 1
Assay: Antiviral activity against HIV1 NL4.3 harboring integrase T124/A125 mutant
Assay type: functional, organism-based
Settings: Human immunodeficiency virus 1, NL4.3
Method in brief: as §1

Question: Which EC50 does the source give for `Cc1nc2ccccc2c(-c2ccc3c(c2)CCCO3)c1[C@H](OC(C)(C)C)C(=O)O` here?
Answer: Its EC50 is 30 nM.

Question: For `Cc1nc(-c2ccccc2)c(C)c(-c2ccc3c(c2)CCCO3)c1[C@H](OC(C)(C)C)C(=O)O`, which EC50 is on record?
Answer: Its EC50 is 78 nM.

Question: Which EC50 does the source give for `Cc1nc2c(c(-c3ccc4c(c3)CCCO4)c1[C@H](OC(C)(C)C)C(=O)O)Cc1ccccc1-2` here?
Answer: Its EC50 is 110 nM.

Test system: not listed separately
Assay: Half life in rat liver microsomes
Assay type: ADME
Settings: not given

Question: With `Cc1ccc(-c2nc(C)c([C@H](OC(C)(C)C)C(=O)O)c(-c3ccc4c(c3Cl)NCCO4)c2C)cc1C` (single isomer, unassigned; atropisomer) as the molecule, how does the half-life read?
Answer: Its half-life is 0.933 h.

Question: For `Cc1ccc(-c2nc(C)c([C@H](OC(C)(C)C)C(=O)O)c(-c3ccc4c(c3)CCCO4)c2C)cc1C`, which half-life is on record?
Answer: Its half-life is 1.83 h.

Question: Which half-life does the source give for `Cc1ccc(-c2nc(C)c([C@H](OC(C)(C)C)C(=O)O)c(-c3ccc4c(c3C)CCCO4)c2C)cc1C` (single isomer, unassigned; atropisomer) here?
Answer: Its half-life is 1.5 h.

Target: Human immunodeficiency virus type 1 integrase (Human immunodeficiency virus 1) (UniProt Q7ZJM1)
Assay: Ratio of app-Kd for Trx-His-tagged HIV integrase to His-tagged HIV integrase
Settings: not given

Chain of Human immunodeficiency virus type 1 integrase (Human immunodeficiency virus 1) (Q7ZJM1 as listed by the source): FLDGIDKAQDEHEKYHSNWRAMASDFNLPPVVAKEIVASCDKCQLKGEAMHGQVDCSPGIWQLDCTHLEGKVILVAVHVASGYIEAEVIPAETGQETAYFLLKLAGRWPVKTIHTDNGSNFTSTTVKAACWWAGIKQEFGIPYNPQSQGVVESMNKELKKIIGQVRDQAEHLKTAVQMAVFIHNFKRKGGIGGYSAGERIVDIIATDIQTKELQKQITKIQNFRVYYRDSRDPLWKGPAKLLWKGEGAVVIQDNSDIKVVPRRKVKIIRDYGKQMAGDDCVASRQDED

Question: For `Cc1nc(-c2ccccc2)c(C)c(-c2ccc3c(c2)CCCO3)c1[C@H](OC(C)(C)C)C(=O)O`, which Ratio is on record?
Answer: Its Ratio is 25.

Target: T1, Human immunodeficiency virus type 1 integrase (Human immunodeficiency virus 1, UniProt Q7ZJM1)
Assay: Apparent binding affinity to Trx-His-tagged HIV integrase
Settings: read-out: Kd(app)
Method in brief: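 Apparent dissociation constant from the same displacement assay, run instead with a thioredoxin-tagged His6 integrase construct.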

T1 sequence (Q7ZJM1 whole entry): as the sequence (Q7ZJM1 as listed by the source) above

Question: Which Kd does the source give for `Cc1nc(-c2ccccc2)c(C)c(-c2ccc3c(c2)CCCO3)c1[C@H](OC(C)(C)C)C(=O)O` here?
Answer: The Kd was 40 nM.

Question: For `Cc1ccc(-c2nc(C)c([C@H](OC(C)(C)C)C(=O)O)c(-c3ccc4c(c3Cl)NCCO4)c2C)cc1C` (single isomer, unassigned; atropisomer), which Kd is on record?
Answer: Its Kd is 28 nM.

Question: With `Cc1noc(C)c1-c1ccc(-c2nc(C)c([C@H](OC(C)(C)C)C(=O)O)c(-c3ccc4c(c3)CCCO4)c2C)c(F)c1` as the molecule, how does the Kd read?
Answer: Its Kd is 35 nM.

Question: Which Kd does the source give for `Cc1ccc(-c2nc(C)c([C@H](OC(C)(C)C)C(=O)O)c(-c3ccc4c(c3)CCCO4)c2C)cc1C` here?
Answer: Its Kd is 27 nM.

Question: Which Kd does the source give for `Cc1nc(-c2cccc(-c3ccnn3C)c2)c(C)c(-c2ccc3c(c2)CCCO3)c1[C@H](OC(C)(C)C)C(=O)O` here?
Answer: The Kd was 52 nM.

Question: With `Cc1nc(-c2ccc(-c3ccncc3)cc2)c(C)c(-c2ccc3c(c2)CCCO3)c1[C@H](OC(C)(C)C)C(=O)O` as the molecule, how does the Kd read?
Answer: Its Kd is 24 nM.

Question: With `Cc1ccc(-c2nc(C)c([C@H](OC(C)(C)C)C(=O)O)c(-c3ccc4c(c3C)CCCO4)c2C)cc1C` (single isomer, unassigned; atropisomer) as the molecule, how does the Kd read?
Answer: Its Kd is 26 nM.

Target: T1, Human immunodeficiency virus type 1 integrase
Assay: Apparent binding affinity to His-tagged HIV integrase
Settings: read-out: Kd(app)

Question: Which Kd does the source give for `Cc1nc2ccccc2c(-c2ccc3c(c2)CCCO3)c1[C@H](OC(C)(C)C)C(=O)O` here?
Answer: The Kd was 24 nM.

Question: For `Cc1nc(-c2ccccc2)c(C)c(-c2ccc3c(c2)CCCO3)c1[C@H](OC(C)(C)C)C(=O)O`, which Kd is on record?
Answer: Its Kd is 1000 nM.

Question: For `Cc1nc2c(c(-c3ccc4c(c3)CCCO4)c1[C@H](OC(C)(C)C)C(=O)O)Cc1ccccc1-2`, which Kd is on record?
Answer: The Kd was 160 nM.

Test system: Human immunodeficiency virus 1
Assay: Antiviral activity against HIV1 NL4.3 harboring integrase N124/T125 mutant
Assay type: functional, organism-based
Settings: Human immunodeficiency virus 1, NL4.3
Method in brief: as §1

Question: Which EC50 does the source give for `Cc1nc2ccccc2c(-c2ccc3c(c2)CCCO3)c1[C@H](OC(C)(C)C)C(=O)O` here?
Answer: The EC50 was 77 nM.

Question: Which EC50 does the source give for `Cc1nc(-c2ccccc2)c(C)c(-c2ccc3c(c2)CCCO3)c1[C@H](OC(C)(C)C)C(=O)O` here?
Answer: Its EC50 is 800 nM.

Question: For `Cc1ccc(-c2nc(C)c([C@H](OC(C)(C)C)C(=O)O)c(-c3ccc4c(c3Cl)NCCO4)c2C)cc1C` (single isomer, unassigned; atropisomer), which EC50 is on record?
Answer: The EC50 was 830 nM.

Question: Which EC50 does the source give for `Cc1noc(C)c1-c1ccc(-c2nc(C)c([C@H](OC(C)(C)C)C(=O)O)c(-c3ccc4c(c3)CCCO4)c2C)c(F)c1` here?
Answer: Its EC50 is 830 nM.

Question: With `Cc1ccc(-c2nc(C)c([C@H](OC(C)(C)C)C(=O)O)c(-c3ccc4c(c3)CCCO4)c2C)cc1C` as the molecule, how does the EC50 read?
Answer: The EC50 was 1400 nM.

Question: With `Cc1cccc(-c2nc(C)c([C@H](OC(C)(C)C)C(=O)O)c(-c3ccc4c(c3)CCCO4)c2C)c1` as the molecule, how does the EC50 read?
Answer: The EC50 was 1100 nM.

Question: Which EC50 does the source give for `Cc1nc2c(c(-c3ccc4c(c3)CCCO4)c1[C@H](OC(C)(C)C)C(=O)O)Cc1ccccc1-2` here?
Answer: The EC50 was 34 nM.

Question: Which EC50 does the source give for `Cc1nc(-c2cccc(-c3ccnn3C)c2)c(C)c(-c2ccc3c(c2)CCCO3)c1[C@H](OC(C)(C)C)C(=O)O` here?
Answer: Its EC50 is 1000 nM.

Question: For `Cc1nc(-c2ccc(-c3ccncc3)cc2)c(C)c(-c2ccc3c(c2)CCCO3)c1[C@H](OC(C)(C)C)C(=O)O`, which EC50 is on record?
Answer: Its EC50 is 150 nM.

Question: For `Cc1ccc(-c2nc(C)c([C@H](OC(C)(C)C)C(=O)O)c(-c3ccc4c(c3C)CCCO4)c2C)cc1C` (single isomer, unassigned; atropisomer), which EC50 is on record?
Answer: Its EC50 is 620 nM.

Test system: not listed separately
Assay: Half life in human liver microsomes
Assay type: ADME
Settings: not given

Question: Which half-life does the source give for `Cc1nc(-c2ccccc2)c(C)c(-c2ccc3c(c2)CCCO3)c1[C@H](OC(C)(C)C)C(=O)O` here?
Answer: The half-life was 0.533 h.

Question: Which half-life does the source give for `Cc1ccc(-c2nc(C)c([C@H](OC(C)(C)C)C(=O)O)c(-c3ccc4c(c3Cl)NCCO4)c2C)cc1C` (single isomer, unassigned; atropisomer) here?
Answer: Its half-life is 1.7 h.

Question: With `Cc1noc(C)c1-c1ccc(-c2nc(C)c([C@H](OC(C)(C)C)C(=O)O)c(-c3ccc4c(c3)CCCO4)c2C)c(F)c1` as the molecule, how does the half-life read?
Answer: Its half-life is 1 h.

Question: For `Cc1ccc(-c2nc(C)c([C@H](OC(C)(C)C)C(=O)O)c(-c3ccc4c(c3)CCCO4)c2C)cc1C`, which half-life is on record?
Answer: Its half-life is 0.567 h.

Question: With `Cc1ccc(-c2nc(C)c([C@H](OC(C)(C)C)C(=O)O)c(-c3ccc4c(c3C)CCCO4)c2C)cc1C` (single isomer, unassigned; atropisomer) as the molecule, how does the half-life read?
Answer: Its half-life is 1.13 h.
